The nature of data set [1]: Hydrolysis were done at 25 degree C in 0.05 M phosphate buffer (pH 7.4). It is filed as ADME. The gist of the method: (§1)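 Model pyridinium salts were hydrolysed to pyridones at 25 °C in 0.05 M phosphate buffer, pH 7.4. Decay of the pyridinium UV absorption maximum was monitored over time, giving pseudo-first-order k_obs and half-life.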
Data set [2] in a line: Half life of the compound. It is filed as ADME.
Data set [3] deals with P388. The experiment in a line: In vivo activity against P388 Lymphocytic Leukemia in CD2F1 mice at the dose of 100 mg/kg, activity expressed as body weight difference. Type of data set: functional, Mus musculus. The gist of the method: (§2)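 CD2F1 mice were inoculated with ascitic fluid holding ca. 10^6 P388 cells. Drug was given daily from 24 h after inoculation, from solutions or suspensions made fresh each day, some as a saline suspension. TDS is survivors/initial animals on day 5. BWD is body weight on day 5 minus day 1. %T/C compares median survival of treated and control mice.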

In data set [4] the test system is P388. The experiment in a line: In vivo activity against P388 Lymphocytic Leukemia in CD2F1 mice at the dose of 12.5 mg/kg, activity expressed as body weight difference. Type of data set: functional, Mus musculus. The gist of the method: as §2
The subject of data set [5] is P388. The experiment in a line: In vivo activity against P388 Lymphocytic Leukemia in CD2F1 mice at the dose of 25 mg/kg, activity expressed as body weight difference. It is filed as functional, Mus musculus. The procedure, abridged: as §2
Data set [6] relates to P388. The experiment in a line: In vivo activity against P388 Lymphocytic Leukemia in CD2F1 mice at the dose of 50 mg/kg, activity expressed as body weight difference. It is filed as functional, Mus musculus. The procedure, abridged:
as §2

The subject of data set [7] is P388. Briefly: In vivo activity against P388 Lymphocytic Leukemia in CD2F1 mice at the dose of 50 mg/kg, activity expressed as % T/C. Type of data set: functional, Mus musculus. The procedure, abridged:
as §2

In data set [8] the test system is P388. Briefly: In vivo activity against P388 Lymphocytic Leukemia in CD2F1 mice at the dose of 12.5 mg/kg, activity expressed as TDS; 6/6. Type of data set: functional, Mus musculus. The gist of the method:
as §2

In data set [9] the test system is P388. Briefly: In vivo activity against P388 Lymphocytic Leukemia in CD2F1 mice at the dose of 200 mg/kg, activity expressed as TDS; 0/6. It is filed as functional, Mus musculus. The procedure, abridged: as §2
Data set [10] has as its system P388. The experiment in a line: In vivo activity against P388 Lymphocytic Leukemia in CD2F1 mice at the dose of 25 mg/kg, activity expressed as TDS; 6/6. Type of data set: functional, Mus musculus. The procedure, abridged: as §2
Data set [11] concerns P388. Briefly: In vivo activity against P388 Lymphocytic Leukemia in CD2F1 mice at the dose of 50 mg/kg, activity expressed as TDS; 6/6. It is filed as functional, Mus musculus. The procedure, abridged: as §2
The test system of data set [12] is P388. Briefly: In vivo activity against P388 Lymphocytic Leukemia in CD2F1 mice at the dose of 100 mg/kg, activity expressed as KE. It is filed as functional, Mus musculus.
Data set [13] relates to P388. Briefly: In vivo activity against P388 Lymphocytic Leukemia in CD2F1 mice at the dose of 12.5 mg/kg, activity expressed as KE. It is filed as functional, Mus musculus.
Data set [14] deals with P388. Briefly: In vivo activity against P388 Lymphocytic Leukemia in CD2F1 mice at the dose of 25 mg/kg, activity expressed as KE. It is filed as functional, Mus musculus.
In data set [15] the test system is P388. Briefly: In vivo activity against P388 Lymphocytic Leukemia in CD2F1 mice at the dose of 50 mg/kg, activity expressed as KE. Type of data set: functional, Mus musculus.
The test system of data set [16] is P388. Briefly: In vivo activity against P388 Lymphocytic Leukemia in CD2F1 mice at the dose of 12.5 mg/kg, activity expressed as % T/C. It is filed as functional, Mus musculus. The gist of the method:
as §2

The subject of data set [17] is P388. The experiment in a line: In vivo activity against P388 Lymphocytic Leukemia in CD2F1 mice at the dose of 25 mg/kg, activity expressed as % T/C. It is filed as functional, Mus musculus. The procedure, abridged:
as §2

Data set [18] deals with P388. Briefly: In vivo activity against P388 Lymphocytic Leukemia in CD2F1 mice at the dose of 100 mg/kg, activity expressed as TDS. Type of data set: functional, Mus musculus. The procedure, abridged:
as §2

For data set [19], the system named is P388. The experiment in a line: In vivo activity against P388 Lymphocytic Leukemia in CD2F1 mice at the dose of 100 mg/kg, activity expressed as % T/C. Type of data set: functional, Mus musculus. The gist of the method: as §2
Data set [20] is described as follows: Hydrolysis at 25 degree C in 0.05 M phosphate buffer (pH 7.4); the rate was too fast to measure these conditions. Type of data set: ADME. The procedure, abridged: as §1

For orientation: half-life means the time in which the quantity being followed falls by half. Read a high half-life as slow decline. One may read the T/C as the result in the treated group divided by that in the control group, in per cent.

Each structure is given as a SMILES string.

`CCOC(=O)c1cc[n+](C)c(Br)c1.O=S(=O)([O-])C(F)(F)F` had a K obs in [1] of 0.0002 min⁻¹. In [2], this molecule had a half-life of 3460 min.
For the molecule `CC(C)NC(=O)OCc1c(COC(=O)NC(C)C)c(-c2cc[n+](C)c(Cl)c2)n2c1CCC2.[I-]`, the BWD in the data set with P388 [3] is -0.8 g; with P388 [4], -0.1 g; in the data set with P388 [5] it was 0.4 g; in the data set with P388 [6], -0.5 g. The T/C was found to be 112% in the data set on P388 [7], 103% with P388 [16], 103% with P388 [17] and 121% in the data set with P388 [19]. Moreover, the TDS in the data set on P388 [8] amounted to 6; in the data set on P388 [9], 0; in the data set with P388 [10], 6; with P388 [11], 6; in the data set on P388 [18], 6. The KE in the data set with P388 [12] is recorded as -1.07; with P388 [13] it was -1.56; in the data set with P388 [14], -1.56; in the data set on P388 [15] it was -1.44.
`Cc1ccc(F)[n+](C)c1.O=S(=O)([O-])C(F)(F)F`: the K obs in data set [1] is 0.0605 min⁻¹. This molecule also displayed a half-life in data set [2] of 11.4 min.
Regarding `CCOC(=O)c1cc[n+](C)c(Cl)c1.O=S(=O)([O-])C(F)(F)F`, the K obs in data set [1] was found to be 0.055 min⁻¹. In addition, the half-life in [2] was 360 min.
On to `CCOC(=O)c1cc[n+](C)c(F)c1.O=S(=O)([O-])C(F)(F)F`, for which, in data set [20], the K obs entry is on record as “Rate too fast”.

The values above are taken from ChEMBL document CHEMBL1124794, “Synthesis, chemistry, and antineoplastic activity of alpha-halopyridinium salts: potential pyridone prodrugs of acylated vinylogous carbinolamine tumor inhibitors” (J Med Chem, 1990).
